Reference: ChEMBL document CHEMBL1155142, “Promoter and transcription analysis of penicillin-binding protein genes in Streptococcus gordonii” (2007)
Values after ≈ are worked out from the molar mass of the structure shown. Active and inactive are the calls of the source. The rule behind the calls is not given here.

How the values were obtained:
[1] = tested on: Streptococcus gordonii; assay: Increase in pbp2B gene expression in penicillin-resistant Streptococcus gordonii with penicillin binding protein PR1_2 evolved mutation assessed as relative luciferase units relative to control; format: functional
Method in brief: (§1)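 pbp promoter–luc transcriptional fusions integrated into the chromosome of resistant strain PR1_2evolved. Cells grown at 37°C in BHI without aeration from a 1/100 overnight inoculum. Penicillin G at 1/2× or 1/8× MIC added at OD620 0.12. Samples taken into sodium citrate pH 5.5, with 1 mM D-luciferin solution in glycylglycine/MgSO4 buffer added. Light read 10 s at 22°C; RLU normalised to OD620, expressed as % of untreated; means of six experiments.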

[2] = tested on: Streptococcus gordonii; assay: Antibacterial activity against Streptococcus gordonii with non penicillin binding protein mutation; format: functional
[3] = tested on: Streptococcus gordonii; assay: Antibacterial activity against Streptococcus gordonii with penicillin binding protein mutation; format: functional
[4] = tested on: Streptococcus gordonii; assay: Antibacterial activity against penicillin-resistant Streptococcus gordonii with penicillin binding protein PR1_2 evolved mutation; format: functional
[5] = tested on: Streptococcus gordonii; assay: Antibacterial activity against wild type penicillin-susceptible Streptococcus gordonii at 4 times MIC; format: functional, organism-based
Method in brief: (§2)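 S. gordonii was grown at 37°C in BHI broth without aeration from a 1/100 inoculum of an overnight culture. Penicillin G was added once OD620 reached 0.12, and growth was followed by OD620 against an untreated culture.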

[6] = tested on: Streptococcus gordonii; assay: Antibacterial activity against wild type penicillin-susceptible Streptococcus gordonii at 2 times MIC; format: functional, organism-based; method in brief: as §2
[7] = tested on: Streptococcus gordonii; assay: Induction of pbp2A gene expression in wild type penicillin-susceptible Streptococcus gordonii assessed as relative luciferase units relative to control; format: functional, organism-based
Method in brief: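 The pbp2A promoter was fused to promoterless luc on the chromosome (integrative pJDC9) in S. gordonii grown in BHI at 37°C, and penicillin G was added at OD620 0.12. Samples of 100 µl went into sodium citrate pH 5.5, then 50 µl of 1 mM D-luciferin in glycylglycine/MgSO4 buffer was added. Light was read for 10 s after a 2 s delay at 22°C, normalized to OD620, and expressed as % of the untreated culture.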

[8] = tested on: Streptococcus gordonii; assay: Increase in pbp1A gene expression in penicillin-resistant Streptococcus gordonii with penicillin binding protein PR1_2 evolved mutation assessed as relative luciferase units relative to control; format: functional; method in brief: as §1
[9] = tested on: Streptococcus gordonii; assay: Increase in pbp1B gene expression in penicillin-resistant Streptococcus gordonii with penicillin binding protein PR1_2 evolved mutation assessed as relative luciferase units relative to control; format: functional; method in brief: as §1
[10] = tested on: Streptococcus gordonii; assay: Increase in pbp2A gene expression in penicillin-resistant Streptococcus gordonii with penicillin binding protein PR1_2 evolved mutation assessed as relative luciferase units relative to control; format: functional; method in brief: as §1
[11] = tested on: Streptococcus gordonii; assay: Increase in pbp2X gene expression in penicillin-resistant Streptococcus gordonii with penicillin binding protein PR1_2 evolved mutation assessed as relative luciferase units relative to control; format: functional; method in brief: as §1
[12] = tested on: Streptococcus gordonii; assay: Increase in pbp1A gene expression in penicillin-resistant Streptococcus gordonii with penicillin binding protein PR1_2 evolved mutation at 1/2 times MIC assessed as relative luciferase units relative to control; format: functional, organism-based; method in brief: as §1
[13] = tested on: Streptococcus gordonii; assay: Increase in pbp2A gene expression in penicillin-resistant Streptococcus gordonii with penicillin binding protein PR1_2 evolved mutation at 1/2 times MIC assessed as relative luciferase units relative to control; format: functional, organism-based; method in brief: as §1
[14] = tested on: Streptococcus gordonii; assay: Increase in pbp1A gene expression in penicillin-resistant Streptococcus gordonii with penicillin binding protein PR1_2 evolved mutation at 1/8 times MIC assessed as relative luciferase units relative to control; format: functional, organism-based; method in brief: as §1
[15] = tested on: Streptococcus gordonii; assay: Effect on pbp2B gene expression in penicillin-resistant Streptococcus gordonii with penicillin binding protein PR1_2 evolved mutation assessed as relative luciferase units relative to control; format: functional, organism-based; method in brief: as §1
[16] = tested on: Streptococcus gordonii; assay: Effect on pbp2X gene expression in penicillin-resistant Streptococcus gordonii with penicillin binding protein PR1_2 evolved mutation assessed as relative luciferase units relative to control; format: functional, organism-based; method in brief: as §1

**Q.** Which Activity [1] does the source give for `CC1(C)S[C@@H]2[C@H](NC(=O)Cc3ccccc3)C(=O)N2[C@H]1C(=O)O` [PENICILLIN G] here?
**A.** 1.39

**Q.** And the MIC [2]?
**A.** 0.008 µg/mL (≈ 0.0239 µM)

**Q.** And the MIC [3]?
**A.** 0.5 µg/mL (≈ 1.5 µM)

**Q.** And the MIC [4]?
**A.** 2 µg/mL (≈ 5.98 µM)

**Q.** What about the Activity [5] of the same molecule?
**A.** Active

**Q.** What about the Activity [6] of the same molecule?
**A.** Active

**Q.** What about the Activity [7] of the same molecule?
**A.** Active

**Q.** What about the Activity [8] of the same molecule?
**A.** 1.55

**Q.** What about the Activity [9] of the same molecule?
**A.** 0.7

**Q.** And the Activity [10]?
**A.** 1.59

**Q.** And the Activity [11]?
**A.** 2.1

**Q.** And the Activity [12]?
**A.** Active

**Q.** And the Activity [13]?
**A.** Active

**Q.** What about the Activity [14] of the same molecule?
**A.** Active

**Q.** What about the Activity [15] of the same molecule?
**A.** inactive

**Q.** What about the Activity [16] of the same molecule?
**A.** Active
